ChEMBL document CHEMBL4190396, “Discovery of Novel Small-Molecule Inhibitors of NF-κB Signaling with Antiinflammatory and Anticancer Properties” (J Med Chem, 2018)
Activity calls are given as the source filed them. The calls are words filed in the database; no cut-off is given here.

Legend:
[1] = target: Proto-oncogene tyrosine-protein kinase Src (Homo sapiens) (UniProt P12931); experiment: Inhibition of SRC (unknown origin) at 5 uM using KVEKIGEGTYGVVYK-amide as substrate by ADP-Glo kinase assay relative to control
[2] = target: NF-kappa-B inhibitor alpha (Mus musculus) (UniProt Q9Z1E3); experiment: Inhibition of LPS-induced IkB-alpha phosphorylation in mouse RAW264.7 cells at 1 to 10 uM preincubated for 1 hr followed by LPS stimulation for 15 to 30 mins by Western blot method; type: cell-based
Procedure, shortened: (§1)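 RAW 264.7 cells, 3×10^6 per dish overnight, pretreated 1 h with 1, 5 or 10 µM, then LPS 100 ng/mL for 15 or 30 min; nuclear/cytoplasmic lysates (20–30 µg) run on 10% SDS-PAGE, immunoblotted for phospho/total proteins, GAPDH loading control, ECL, densitometry; three independent experiments.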

RAW264.7 [3] = experiment: Antiinflammatory activity in mouse RAW264.7 cells assessed as decrease in LPS-induced TNFalpha production preincubated for 30 mins followed by LPS stimulation measured after 18 hrs by ELISA; type: functional, cell-based
Procedure, shortened: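 RAW 264.7 cells, 1.5×10^6/well, 24 h, medium refreshed; pretreated with increasing compound 30 min, then LPS 100 ng/mL for 18 h; supernatant TNF-α quantified by sandwich ELISA against recombinant mouse standards.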

[4] = Inhibition of LPS-induced NFkappaB activation in mouse RAW264.7 cells assessed as reduction in nitric oxide production after 18 hrs by DAN assay; type: cell-based; settings: RAW264.7, 18 h
Procedure, shortened: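 RAW 264.7 cells at 2×10^5 cells/mL, 24 h, medium refreshed, then LPS 100 ng/mL with or without graded compound for 18 h; nitrite in medium reacted with 2,3-diaminonaphthalene (0.05 mg/mL in 0.62 M HCl), 15 min in dark, as NO readout. n = 3, mean ± SD.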

[5] = Inhibition of IFN-gamma-induced NFkappaB activation in mouse RAW264.7 cells assessed as reduction in nitric oxide production after 18 hrs by DAN assay; type: cell-based; settings: RAW264.7, 18 h
Procedure, shortened: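 Mouse RAW 264.7 macrophages stimulated with IFN-γ alongside compound; NF-κB-mediated NO output measured by the 2,3-diaminonaphthalene (DAN) nitrite assay.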

[6] = target: Mitogen-activated protein kinase 15 (Homo sapiens) (UniProt Q8TD08); experiment: Inhibition of wild-type human partial length ERK8 (M1 to P437 residues) expressed in bacterial expression system assessed as residual activity at 20 uM by Kinomescan method relative to control
HMEC = experiment: Cytotoxicity against HMEC up to 40 uM after 24 to 48 hrs by WST1 assay; type: cell-based; settings: human
HeLa [7] = experiment: Cell cycle arrest in human HeLa cells assessed as accumulation at S phase at 20 uM after 24 hrs by propidium iodide staining based flow cytometry (reference value: 34.9%); type: functional
Procedure, shortened: (§2)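 HeLa cells, 3×10^5/well, attached overnight, switched to serum-free medium for synchronisation, then DMSO or 5, 10, 20 µM for 24 h; cells fixed, PI-stained, G0/G1, S and G2/M fractions by flow cytometry; n = 3, mean ± SD.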

RAW264.7 [8] = experiment: Inhibition of LPS-induced ERK phosphorylation in mouse RAW264.7 cells at 1 to 10 uM preincubated for 1 hr followed by LPS stimulation for 15 to 30 mins by Western blot method; type: cell-based; procedure, shortened: as §1
HEK293 = experiment: Cytotoxicity against HEK293 cells expressing human TLR7 assessed as reduction in cell viability up to 20 uM after 24 hrs by WST-1 assay; type: cell-based; settings: hek293, 24 h
Procedure, shortened: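 HEK hTLR7 cells seeded 5×10^4/well, 24 h, then exposed to a concentration series for 24 h; WST-1 reagent added at 37 °C until colour developed (30 min–2 h), absorbance 450 nm.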

RAW264.7 [9] = experiment: Inhibition of LPS-induced JNK phosphorylation in mouse RAW264.7 cells at 1 to 10 uM preincubated for 1 hr followed by LPS stimulation for 15 to 30 mins by Western blot method; type: cell-based; procedure, shortened: as §1
[10] = target: Toll-like receptor 9 (Homo sapiens) (UniProt Q9NR96); experiment: Antagonist activity at human TLR9 expressed in HEK293 cells assessed as decrease in CpG-ODN2006-induced NF-kappaB activation-mediated SEAP production at 10^-9 to 10^-5 M after 24 hrs by Quanti-blue-based assay; type: cell-based
Procedure, shortened: (§3)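 HEK293 cells stably carrying a human TLR plus an NF-κB-driven SEAP reporter, seeded 5×10^4/well for 24 h at 37 °C, then stimulated: Pam3CSK4 100 µg/mL (TLR1/2), Pam2CSK4 100 µg/mL, poly I:C 5 µg/mL (TLR3), LPS 20 ng/mL (TLR4), flagellin 100 ng/mL (TLR5), R848 1 µg/mL (TLR7, TLR8), CpG-ODN2006 1 µg/mL (TLR9). After 24 h with compound, supernatant mixed with QUANTI-Blue, 1 h 37 °C, OD 620 nm.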

RAW264.7 [11] = experiment: Inhibition of LPS-induced PI3K-mediated AKT phosphorylation in mouse RAW264.7 cells at 1 to 10 uM preincubated for 1 hr followed by LPS stimulation for 15 to 30 mins by Western blot method; type: cell-based; procedure, shortened: as §1
RAW264.7 [12] = experiment: Inhibition of LPS-induced PI3K phosphorylation in mouse RAW264.7 cells at 1 to 10 uM preincubated for 1 hr followed by LPS stimulation for 15 to 30 mins by Western blot method; type: cell-based; procedure, shortened: as §1
[13] = target: Toll-like receptor 4 (Homo sapiens) (UniProt O00206); experiment: Antagonist activity at human TLR4 expressed in HEK293 cells assessed as decrease in LPS-induced NF-kappaB activation-mediated SEAP production at 10^-9 to 10^-5 M after 24 hrs by Quanti-blue-based assay; type: cell-based; procedure, shortened: as §3
[14] = target: MAP kinase p38 (Mus musculus) (UniProt P47811+O08911+Q9WUI1+Q9Z1B7); experiment: Inhibition of LPS-induced p38 MAPK phosphorylation in mouse RAW264.7 cells at 1 to 10 uM preincubated for 1 hr followed by LPS stimulation for 15 to 30 mins by Western blot method; type: cell-based; procedure, shortened: as §1
HeLa [15] = experiment: Cell cycle arrest in human HeLa cells assessed as accumulation at G0/G1 phase at 5 uM after 24 hrs by propidium iodide staining based flow cytometry (reference value: 49.4%); type: functional; procedure, shortened: as §2

Sequence of Mitogen-activated protein kinase 15 (Homo sapiens) (Q8TD08 whole entry, the tested form may be a part): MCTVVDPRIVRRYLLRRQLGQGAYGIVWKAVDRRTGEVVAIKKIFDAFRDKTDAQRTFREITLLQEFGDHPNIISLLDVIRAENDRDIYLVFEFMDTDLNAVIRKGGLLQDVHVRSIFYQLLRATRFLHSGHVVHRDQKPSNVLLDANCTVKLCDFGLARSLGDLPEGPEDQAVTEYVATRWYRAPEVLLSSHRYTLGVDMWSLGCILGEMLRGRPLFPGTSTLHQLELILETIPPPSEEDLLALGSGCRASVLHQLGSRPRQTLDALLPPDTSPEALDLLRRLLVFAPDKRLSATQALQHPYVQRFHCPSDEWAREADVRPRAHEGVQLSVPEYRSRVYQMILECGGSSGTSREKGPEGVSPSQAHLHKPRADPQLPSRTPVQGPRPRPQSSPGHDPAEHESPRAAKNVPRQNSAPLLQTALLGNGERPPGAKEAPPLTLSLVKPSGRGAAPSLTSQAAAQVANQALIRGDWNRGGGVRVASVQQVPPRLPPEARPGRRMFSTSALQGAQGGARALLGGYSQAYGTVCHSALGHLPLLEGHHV
Sequence of Proto-oncogene tyrosine-protein kinase Src (Homo sapiens) (P12931 2-536 limits assumed): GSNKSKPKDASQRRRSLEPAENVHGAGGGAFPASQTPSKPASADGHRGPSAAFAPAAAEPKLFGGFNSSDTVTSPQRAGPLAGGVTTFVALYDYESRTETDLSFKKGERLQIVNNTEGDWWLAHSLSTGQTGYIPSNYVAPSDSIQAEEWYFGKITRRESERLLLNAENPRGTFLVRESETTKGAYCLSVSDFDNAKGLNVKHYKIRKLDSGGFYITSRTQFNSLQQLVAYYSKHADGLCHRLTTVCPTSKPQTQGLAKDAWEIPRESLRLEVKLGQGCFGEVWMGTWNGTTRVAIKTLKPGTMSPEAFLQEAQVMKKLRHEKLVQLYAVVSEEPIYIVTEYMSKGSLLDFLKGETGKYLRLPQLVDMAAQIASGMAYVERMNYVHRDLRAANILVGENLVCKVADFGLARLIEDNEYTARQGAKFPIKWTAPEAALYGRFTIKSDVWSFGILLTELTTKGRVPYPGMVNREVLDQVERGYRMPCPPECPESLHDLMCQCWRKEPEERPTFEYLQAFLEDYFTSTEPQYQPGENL
Sequence of NF-kappa-B inhibitor alpha (Mus musculus) (Q9Z1E3 whole entry): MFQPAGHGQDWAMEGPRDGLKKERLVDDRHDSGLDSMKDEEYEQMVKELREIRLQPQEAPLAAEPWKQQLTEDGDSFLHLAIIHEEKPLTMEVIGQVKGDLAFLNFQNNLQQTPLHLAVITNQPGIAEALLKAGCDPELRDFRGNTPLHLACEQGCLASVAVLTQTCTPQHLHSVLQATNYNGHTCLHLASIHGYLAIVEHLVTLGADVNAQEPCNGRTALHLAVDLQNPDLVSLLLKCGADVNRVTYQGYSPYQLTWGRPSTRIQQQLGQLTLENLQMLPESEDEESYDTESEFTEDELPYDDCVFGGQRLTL
Sequence of Toll-like receptor 9 (Homo sapiens) (Q9NR96 whole entry): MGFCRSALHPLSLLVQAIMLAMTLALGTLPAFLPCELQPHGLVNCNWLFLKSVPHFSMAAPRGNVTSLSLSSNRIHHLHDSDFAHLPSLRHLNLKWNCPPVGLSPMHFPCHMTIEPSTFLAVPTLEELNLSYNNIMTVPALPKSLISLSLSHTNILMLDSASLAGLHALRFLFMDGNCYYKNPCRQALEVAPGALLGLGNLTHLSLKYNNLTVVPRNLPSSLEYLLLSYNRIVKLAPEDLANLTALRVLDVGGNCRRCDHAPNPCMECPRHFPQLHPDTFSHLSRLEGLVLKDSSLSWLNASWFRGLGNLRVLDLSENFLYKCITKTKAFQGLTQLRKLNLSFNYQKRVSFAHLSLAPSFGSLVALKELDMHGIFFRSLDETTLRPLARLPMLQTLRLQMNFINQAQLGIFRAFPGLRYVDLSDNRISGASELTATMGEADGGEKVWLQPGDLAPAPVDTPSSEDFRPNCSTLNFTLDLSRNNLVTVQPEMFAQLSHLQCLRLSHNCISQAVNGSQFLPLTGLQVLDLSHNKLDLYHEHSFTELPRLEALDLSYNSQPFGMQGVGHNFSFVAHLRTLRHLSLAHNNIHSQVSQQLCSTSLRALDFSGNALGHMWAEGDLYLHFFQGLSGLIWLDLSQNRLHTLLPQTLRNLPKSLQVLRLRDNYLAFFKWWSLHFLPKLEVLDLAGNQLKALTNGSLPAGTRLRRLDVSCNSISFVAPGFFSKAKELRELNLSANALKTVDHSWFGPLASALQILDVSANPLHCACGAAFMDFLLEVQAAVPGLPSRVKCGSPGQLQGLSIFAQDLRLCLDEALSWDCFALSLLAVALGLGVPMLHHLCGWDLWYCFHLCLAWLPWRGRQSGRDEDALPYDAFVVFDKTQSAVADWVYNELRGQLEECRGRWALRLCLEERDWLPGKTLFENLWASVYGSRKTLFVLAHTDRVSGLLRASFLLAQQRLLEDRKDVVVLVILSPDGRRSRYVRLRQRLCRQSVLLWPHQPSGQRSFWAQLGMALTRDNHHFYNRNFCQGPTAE
Sequence of Toll-like receptor 4 (Homo sapiens) (O00206 whole entry): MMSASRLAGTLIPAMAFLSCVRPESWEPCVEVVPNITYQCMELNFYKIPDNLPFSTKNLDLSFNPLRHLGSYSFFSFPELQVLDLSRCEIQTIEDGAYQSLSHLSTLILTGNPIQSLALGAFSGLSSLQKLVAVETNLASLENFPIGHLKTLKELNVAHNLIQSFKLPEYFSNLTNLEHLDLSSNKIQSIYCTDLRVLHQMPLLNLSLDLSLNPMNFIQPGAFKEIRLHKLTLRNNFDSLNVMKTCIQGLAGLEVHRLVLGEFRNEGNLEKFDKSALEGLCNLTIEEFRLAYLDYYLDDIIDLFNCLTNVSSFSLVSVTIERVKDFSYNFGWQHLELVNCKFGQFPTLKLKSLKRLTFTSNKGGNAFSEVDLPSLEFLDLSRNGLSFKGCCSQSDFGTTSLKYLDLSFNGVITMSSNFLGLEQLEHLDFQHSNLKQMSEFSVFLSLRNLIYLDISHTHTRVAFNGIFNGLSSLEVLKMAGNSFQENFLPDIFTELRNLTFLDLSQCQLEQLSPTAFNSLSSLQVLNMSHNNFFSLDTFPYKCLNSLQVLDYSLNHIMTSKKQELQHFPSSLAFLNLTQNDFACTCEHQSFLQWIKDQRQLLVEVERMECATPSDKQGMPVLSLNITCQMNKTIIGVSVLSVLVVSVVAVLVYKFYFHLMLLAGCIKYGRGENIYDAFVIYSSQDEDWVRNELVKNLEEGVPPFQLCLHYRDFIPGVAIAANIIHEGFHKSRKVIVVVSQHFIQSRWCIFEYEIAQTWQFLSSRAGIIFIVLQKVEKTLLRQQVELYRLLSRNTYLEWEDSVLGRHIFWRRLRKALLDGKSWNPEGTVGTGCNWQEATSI

inhibition [1]: < 50% | inhibition [2]: Active | IC50 [4]: 80 nM | IC50 [5]: 79 nM | inhibition [10]: Active | inhibition [13]: Active | inhibition [14]: inactive
Compound: O=C(NNC(=O)c1csc(-c2ccc(Cl)cc2Cl)n1)c1ccccn1
Activity (RAW264.7 [3]): Dose-dependent effect | Activity [6]: 44% | Activity (HMEC): Non-Toxic | Activity (HeLa [7]): 29.1% | inhibition (RAW264.7 [8]): inactive | Activity (HEK293): Non-Toxic | inhibition (RAW264.7 [9]): inactive | inhibition (RAW264.7 [11]): Active | inhibition (RAW264.7 [12]): Active | Activity (HeLa [15]): 37.8%
